Data from ChEMBL document CHEMBL1138813, “Synthesis and antiviral activity of 3-formyl- and 3-cyano-2,5,6-trichloroindole nucleoside derivatives” (J Med Chem, 2004).

Experiments:
[1] = system: HFF; experiment: Cytotoxicity produced in stationary HFF cells was determined by microscopic inspection of uninfected cells; format: functional, cell-based; conditions: Homo sapiens
Method in brief: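 Stationary HFF cells in MEM with 10% fetal bovine serum, in plaque-assay plates. Visual cytotoxicity scored microscopically in duplicate wells on cells not affected by virus, at the time of HCMV plaque enumeration (after 7–10 days at 37 °C). IC50 from linear portion of regression of % inhibition against log10 drug concentration.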

[2] = Inhibitory concentration required against herpes simplex virus type-1 (HSV-1) expressed in BSC-1 cells was determined by ELISA assay; format: functional, cell-based, Cercopithecidae
Method in brief: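 BSC-1 cells, 10 000 per well in MEM(E) plus 10% calf serum, incubated overnight at 37 °C. Drug added in quadruplicate with HSV-1 KOS strain at 100 pfu/well, then 3 days at 37 °C. […] Acyclovir as positive control.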

[3] = Cytotoxicity against KB cells was determined by crystal violet staining and spectrophotometric quantitation of dye eluted from stained cells; format: functional, cell-based; conditions: Homo sapiens
Method in brief: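 KB cells seeded at 3000–5000 per well, incubated overnight at 37 °C, then compound added in quadruplicate at six to eight concentrations. After 48 h at 37 °C in CO₂ (two population doublings), cells were fixed in 95% ethanol and stained with 0.1% crystal violet. Dye eluted with acidified ethanol, read at 570 nm. IC50 from linear regression of % inhibition vs log10 concentration.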

[4] = system: HFF; experiment: Inhibitory concentration required against human cytomegalovirus (HCMV) expressed in HFF cells was determined by plaque reduction assay; format: functional, cell-based
Method in brief: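 HFF cells in 24-well dishes infected with about 100 pfu/cm² of HCMV Towne strain. After adsorption, compound (10 mg/mL DMSO stock diluted in medium) added to duplicate wells at four to eight concentrations. Incubated 7–10 days at 37 °C, then fixed and crystal violet stained; plaques counted microscopically. % plaque reduction vs drug-free wells; IC50 by log-linear regression. GCV as positive control.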

| Compound | IC50 [1] | IC50 [2] | IC50 [3] | IC50 [4] |
| --- | --- | --- | --- | --- |
| CC(=O)N/N=C/c1c(Cl)n(C2O[C@H](CO)[C@@H](O)C2O)c2cc(Cl)c(Cl)cc12 (single isomer, unassigned) | 32 µM | 30 µM | 9 µM | 1.7 µM |
| COC(=O)N/N=C/c1c(Cl)n(C2O[C@H](CO)[C@@H](O)[C@H]2O)c2cc(Cl)c(Cl)cc12 (some centres not stated) | 32 µM | 30 µM | 20 µM | 1.7 µM |
| OC[C@H]1OC(n2c(Cl)c(/C=N/O)c3cc(Cl)c(Cl)cc32)C(O)[C@@H]1O (single isomer, unassigned) | 20 µM | 5 µM | 25 µM | 3.9 µM |
| NC(=O)N/N=C/c1c(Cl)n(C2O[C@H](CO)[C@@H](O)[C@H]2O)c2cc(Cl)c(Cl)cc12 (some centres not stated) | 100 µM | > 100 µM | > 100 µM | 3 µM |
| N/C(=N\O)c1c(Cl)n(C2O[C@H](CO)[C@@H](O)C2O)c2cc(Cl)c(Cl)cc12 (single isomer, unassigned) | 100 µM | 70 µM | > 100 µM | 0.3 µM |
| N#Cc1c(Cl)n(C2O[C@H](CO)[C@@H](O)C2O)c2cc(Cl)c(Cl)cc12 (single isomer, unassigned) | – | 15 µM | 65 µM | 0.55 µM |
| CO/N=C/c1c(Cl)n(C2O[C@H](CO)[C@@H](O)C2O)c2cc(Cl)c(Cl)cc12 (single isomer, unassigned) | 32 µM | 15 µM | 70 µM | 40 µM |
| OC[C@H]1O[C@@H](n2c(Br)nc3cc(Cl)c(Cl)cc32)C(O)[C@@H]1O (single isomer, unassigned) | – | 130 µM | > 100 µM | – |
| COC(=N)c1c(Cl)n(C2O[C@H](CO)[C@@H](O)C2O)c2cc(Cl)c(Cl)cc12 (single isomer, unassigned) | 100 µM | 70 µM | 50 µM | 0.36 µM |
| Nc1nc2c(ncn2COC(CO)CO)c(=O)[nH]1 [GANCICLOVIR] | > 100 µM | 3.5 µM | > 100 µM | – |
| N/C(=N\O)c1c(Br)n(C2O[C@H](CO)[C@@H](O)C2O)c2cc(Cl)c(Cl)cc12 (single isomer, unassigned) | > 100 µM | > 100 µM | 35 µM | 0.41 µM |
| OC[C@H]1O[C@@H](n2c(Cl)nc3cc(Cl)c(Cl)cc32)C(O)[C@@H]1O (single isomer, unassigned) | – | 102 µM | 210 µM | – |
| O=Cc1c(Cl)n(C2O[C@H](CO)[C@@H](O)C2O)c2cc(Cl)c(Cl)cc12 (single isomer, unassigned) | – | 40 µM | 45 µM | 0.23 µM |
| N/C(S)=N/N=C/c1c(Cl)n(C2O[C@H](CO)[C@@H](O)[C@H]2O)c2cc(Cl)c(Cl)cc12 (some centres not stated) | 100 µM | > 100 µM | 65 µM | 2.2 µM |
| NC(=O)c1c(Cl)n(C2O[C@H](CO)[C@@H](O)C2O)c2cc(Cl)c(Cl)cc12 (single isomer, unassigned) | 45 µM | 40 µM | 45 µM | 2 µM |
| CN(C)/N=C/c1c(Cl)n(C2O[C@H](CO)[C@@H](O)C2O)c2cc(Cl)c(Cl)cc12 (single isomer, unassigned) | 32 µM | 15 µM | 70 µM | 0.27 µM |
